From ChEMBL document CHEMBL1641478, “Structural and biochemical study on the inhibitory activity of derivatives of 5-nitro-furan-2-carboxylic acid for RNase H function of HIV-1 reverse transcriptase” (Bioorg Med Chem, 2011)

How the values were obtained:
[1] = biological target: Human immunodeficiency virus type 1 reverse transcriptase (Human immunodeficiency virus 1, UniProt Q72547); experiment: Inhibition RNase H activity of HIV1 reverse transcriptase expressed in Escherichia coli stain BL21(DE3)pLysS
How it was run: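 His-tagged p66/p51 RT expressed in E. coli BL21(DE3)pLysS with 1 mM IPTG for 3 h. Substrate: 18-mer RNA labelled with 3′-FAM, annealed to complementary DNA carrying a 5′-BHQ quencher. Reaction used 100 ng RT at 37 °C, with cleavage followed in real time by fluorescence at 488 nm every 150 s. IC50 taken as the concentration halving the cleavage rate relative to control.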

[2] = (§1) Cytotoxicity against human MT4 cells after 3 days by MTT assay; type: cell-based; details: MT4 cells
How it was run: (§2)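 Cells in RPMI-1640 with 10% FBS: MT-4 seeded at 4 × 10⁵/mL, 293T at 2 × 10⁵/mL. Compound final concentrations 100, 50, 25 and 12.5 µM, 1% DMSO final, plus an untreated control. Incubated 3 days at 37 °C in 5% CO₂. MTT added for 1 h, then solubilized overnight at 4 °C and read at OD570/690. CC50 derived only when viability fell below 50% at 100 µM.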

[3] = Cytotoxicity against human 293T cells after 3 days by MTT assay; type: cell-based, HEK-293T; details: for CC50 at 72 h: 293T cells; for CC50: hek-293t, 72 h; how it was run: as §2
[4] = system: MT4; experiment: as §1; type: cell-based; details: mt4, 72 h; how it was run: as §2

IC50 [1]	SMILES	CC50 at 72 h [2]	CC50 at 72 h [3]	CC50 [4]	CC50 [3]
> 50 µM	CCOC(=O)[C@H](CC(C)C)NC(=O)c1ccc([N+](=O)[O-])o1	–	–	–	–
7.1 µM	CC(=O)COC(=O)c1ccc([N+](=O)[O-])o1	> 100 µM	> 100 µM	–	–
7.5 µM	COc1ccc(CN(C(=O)COC(=O)c2ccc([N+](=O)[O-])o2)C(C)(C)C)cc1	> 100 µM	> 100 µM	–	–
6.9 µM	CC(C)(C)N(Cc1ccc([N+](=O)[O-])cc1)C(=O)COC(=O)c1ccc([N+](=O)[O-])o1	> 100 µM	> 100 µM	–	–
> 50 µM	CC(C)(C)NC(=O)COC(=O)c1ccc(-c2cccc([N+](=O)[O-])c2)o1	–	–	–	–
2.1 µM	O=C(OCCc1ccc([N+](=O)[O-])cc1)c1ccc([N+](=O)[O-])o1	28 µM	36 µM	–	–
8.5 µM	CC(C)(C)N(Cc1ccc(F)cc1)C(=O)COC(=O)c1ccc([N+](=O)[O-])o1	> 100 µM	> 100 µM	–	–
> 50 µM	CC(C)(C)NC(=O)COC(=O)c1ccc(-c2ccccc2[N+](=O)[O-])o1	–	–	–	–
12.8 µM	CC(=O)Oc1ccccc1CN(C(=O)COC(=O)c1ccc([N+](=O)[O-])o1)C(C)(C)C	> 100 µM	> 100 µM	–	–
> 50 µM	COC(=O)CNC(=O)c1ccc([N+](=O)[O-])o1	–	–	–	–
> 50 µM	CC(C)(C)NC(=O)COC(=O)c1ccc([N+](=O)[O-])cc1	–	–	–	–
9 µM	CC(C)(C)N(Cc1ccccc1C(F)(F)F)C(=O)COC(=O)c1ccc([N+](=O)[O-])o1	95 µM	65 µM	–	–
> 50 µM	CC(C)(C)N(Cc1ccc(OCc2ccccc2)cc1)C(=O)COC(=O)c1ccc([N+](=O)[O-])o1	–	–	Not Active	Not Active
> 50 µM	CCOC(=O)[C@H](C)NC(=O)c1ccc([N+](=O)[O-])o1	–	–	–	–
> 50 µM	CC(C)(C)N(Cc1ccccc1)C(=O)COC(=O)c1ccco1	–	–	–	–
8.2 µM	CC(C)(NC(=O)COC(=O)c1ccc([N+](=O)[O-])o1)c1ccccc1	> 100 µM	> 100 µM	–	–
> 50 µM	CCOC(=O)[C@@H](NC(=O)c1ccc([N+](=O)[O-])o1)c1ccccc1	–	–	–	–
5.5 µM	O=C(COC(=O)c1ccc([N+](=O)[O-])o1)NC1Cc2ccccc2C1	> 100 µM	> 100 µM	–	–
8 µM	CC(C)(C)N(Cc1ccc(C(F)(F)F)cc1)C(=O)COC(=O)c1ccc([N+](=O)[O-])o1	71 µM	36 µM	–	–
6.8 µM	CC(C)(C)N(Cc1c(F)c(F)c(F)c(F)c1F)C(=O)COC(=O)c1ccc([N+](=O)[O-])o1	> 100 µM	83 µM	–	–
8.5 µM	CC(C)(C)N(Cc1cccc(C(F)(F)F)c1)C(=O)COC(=O)c1ccc([N+](=O)[O-])o1	> 100 µM	68 µM	–	–
0.9 µM	CC(C)(C)N(Cc1ccccc1)C(=O)COC(=O)c1ccc([N+](=O)[O-])o1	> 100 µM	> 100 µM	–	–
9.8 µM	CC(C)(C)N(Cc1cccc([N+](=O)[O-])c1)C(=O)COC(=O)c1ccc([N+](=O)[O-])o1	> 100 µM	78 µM	–	–
8.7 µM	CC(=O)Oc1ccc(CN(C(=O)COC(=O)c2ccc([N+](=O)[O-])o2)C(C)(C)C)cc1	> 100 µM	> 100 µM	–	–
> 50 µM	CC(C)(C)NC(=O)COC(=O)c1ccccc1[N+](=O)[O-]	–	–	–	–
> 50 µM	CC(C)(C)N(CCC(=O)c1ccccc1)C(=O)COC(=O)c1ccc([N+](=O)[O-])o1	–	–	Not Active	Not Active
7.7 µM	O=C(OCC(=O)N(Cc1ccccc1)CC1CCCO1)c1ccc([N+](=O)[O-])o1 (stereo not given)	> 100 µM	> 100 µM	–	–

IC50 [1]	SMILES	CC50 at 72 h [2]	CC50 at 72 h [3]	CC50 [4]	CC50 [3]
4.3 µM	CC(C)(Cc1ccccc1)NC(=O)COC(=O)c1ccc([N+](=O)[O-])o1	> 100 µM	> 100 µM	–	–
5.8 µM	CCC(C)(C)NC(=O)COC(=O)c1ccc([N+](=O)[O-])o1	> 100 µM	> 100 µM	–	–
> 50 µM	CC(C)(C)NC(=O)COC(=O)c1ccc(Br)o1	–	–	–	–
> 50 µM	CCOC(=O)[C@H](Cc1ccccc1)NC(=O)c1ccc([N+](=O)[O-])o1	–	–	–	–
> 50 µM	CC(C)(C)NC(=O)COC(=O)c1ccno1	–	–	–	–
6.1 µM	O=C(COC(=O)c1ccc([N+](=O)[O-])o1)NC1CCc2ccccc21 (stereo not given)	> 100 µM	> 100 µM	–	–
4.2 µM	O=C(COC(=O)c1ccc([N+](=O)[O-])o1)NCC1CCCO1 (stereo not given)	> 100 µM	> 100 µM	–	–
> 50 µM	CC(C)(C)N(Cc1ccccc1)C(=O)COC(=O)c1cc([N+](=O)[O-])cc([N+](=O)[O-])c1	–	–	–	–
2.7 µM	CN(OC(=O)c1ccc([N+](=O)[O-])o1)C(=O)c1ccc([N+](=O)[O-])o1	86 µM	> 100 µM	–	–
> 50 µM	CC(C)(C)NC(=O)COC(=O)c1ccc(C(=O)c2ccccc2)o1	–	–	–	–
5.7 µM	CC(C)(C)C(=O)COC(=O)c1ccc([N+](=O)[O-])s1	–	–	–	–
> 50 µM	CCOC(=O)[C@H](Cc1ccc(O)cc1)NC(=O)c1ccc([N+](=O)[O-])o1	–	–	–	–
2.8 µM	CC(C)(C)NC(=O)COC(=O)c1ccc([N+](=O)[O-])s1	> 100 µM	> 100 µM	–	–
18 µM	CC(C)(C)NC(=O)COC(=O)c1ccc([N+](=O)[O-])o1	> 100 µM	> 100 µM	–	–
9.5 µM	CC(=O)COC(=O)c1ccc([N+](=O)[O-])s1	–	–	–	–
> 50 µM	CC(C)(C)NC(=O)COC(=O)c1cccc([N+](=O)[O-])c1	–	–	–	–
5.8 µM	CCC(C)(C)NC(=O)COC(=O)c1ccc([N+](=O)[O-])s1	–	–	–	–
33.5 µM	CCC(C)(C)N(Cc1ccc([N+](=O)[O-])cc1)C(=O)COC(=O)c1ccc([N+](=O)[O-])s1	–	–	–	–
21.9 µM	CC(C)(C)C(=O)COC(=O)c1ccc([N+](=O)[O-])o1	> 100 µM	> 100 µM	–	–
4.3 µM	O=C(COC(=O)c1ccc([N+](=O)[O-])o1)NC1CCCc2ccccc21 (stereo not given)	> 100 µM	> 100 µM	–	–
5 µM	O=C(OCC(=O)N(Cc1ccc(O)cc1)CC1CCCO1)c1ccc([N+](=O)[O-])o1 (stereo not given)	> 100 µM	> 100 µM	–	–
> 50 µM	CC(C)(C)N(CCCc1ccccc1)C(=O)COC(=O)c1ccc([N+](=O)[O-])o1	–	–	Not Active	Not Active
25.8 µM	CCC(C)(C)N(Cc1cccc([N+](=O)[O-])c1)C(=O)COC(=O)c1ccc([N+](=O)[O-])s1	–	–	–	–
13.2 µM	CC(C)OC(=O)COC(=O)c1ccc([N+](=O)[O-])o1	> 100 µM	> 100 µM	–	–
> 50 µM	CC(C)(C)NC(=O)COC(=O)c1ccc(-c2ccc([N+](=O)[O-])cc2)o1	–	–	–	–
14.2 µM	CC(C)(C)N(CCc1ccccc1)C(=O)COC(=O)c1ccc([N+](=O)[O-])o1	> 100 µM	67 µM	–	–
